In ChEMBL document CHEMBL2040715, “Discovery of a Potent HIV Integrase Inhibitor that Leads to a Prodrug with Significant anti-HIV Activity” (ACS Med Chem Lett, 2011):

Assays:
[1] = test system: Human immunodeficiency virus 1; experiment: Antiviral activity against HIV1 infected in MAGI cells by beta-galactosidase reporter gene assay; type: functional, organism-based; details: Human immunodeficiency virus 1, MAGI
Summary of the method: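 HIV-1 infection of MAGI cells, with raltegravir as the MOI-sensitive positive control validating each run. EC50 and EC90 were determined.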

Cytochrome P450 2D6 [2] = biological target: T1, Cytochrome P450 2D6 (Homo sapiens, UniProt P10635); experiment: Inhibition of CYP2D6 in human liver microsomes using dextromethorphan as substrate incubated for 3 mins prior to NAPDH-addition measured after 60 mins by RP-HPLC analysis
Cytochrome P450 2D6 [3] = biological target: T1, Cytochrome P450 2D6; experiment: Activation of CYP2D6 in human liver microsomes incubated for 3 mins prior to NAPDH-addition measured after 60 mins by RP-HPLC analysis; details: 1 h
[4] = biological target: T2, UDP-glucuronosyltransferase 1A1 (Homo sapiens, UniProt P22309); experiment: Activity at UGT1A1 in human liver microsomes at 50 uM incubated for 3 mins prior to NADPH-addition measured up to 120 mins by HPLC/UV analysis; type: ADME, Microsome
T2 sequence (P22309 whole entry): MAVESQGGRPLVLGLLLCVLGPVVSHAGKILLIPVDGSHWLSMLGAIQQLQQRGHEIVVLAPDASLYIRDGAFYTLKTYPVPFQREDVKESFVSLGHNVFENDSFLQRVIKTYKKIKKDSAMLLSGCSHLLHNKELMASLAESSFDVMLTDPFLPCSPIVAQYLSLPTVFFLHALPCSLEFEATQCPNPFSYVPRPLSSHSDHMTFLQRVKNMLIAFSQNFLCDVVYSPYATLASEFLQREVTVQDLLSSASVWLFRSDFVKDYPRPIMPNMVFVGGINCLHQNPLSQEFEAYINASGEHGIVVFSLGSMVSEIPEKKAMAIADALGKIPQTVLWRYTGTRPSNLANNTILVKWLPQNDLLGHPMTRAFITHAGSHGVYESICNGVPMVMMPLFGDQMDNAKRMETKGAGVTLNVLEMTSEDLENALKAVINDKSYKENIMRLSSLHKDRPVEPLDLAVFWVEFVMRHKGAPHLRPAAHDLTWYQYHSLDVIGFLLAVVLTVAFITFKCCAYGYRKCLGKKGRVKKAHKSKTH

Cytochrome P450 3A4 = Cytochrome P450 3A4 (Homo sapiens, UniProt P08684); experiment: Activation of CYP3A4 in human liver microsomes incubated for 3 mins prior to NAPDH-addition measured after 30 mins by RP-HPLC analysis; type: ADME, Microsome; details: 0.5 h
Liver microsomes [5] = experiment: Drug metabolism in human liver microsomes assessed as 3-acetyl-5-(2,4-difluorobenzyl)-1-(2-fluorobenzyl)pyridin-2(1H)-one production at 200 uM incubated for 3 mins prior to NADPH-addition by RP-HPLC analysis; type: ADME, Microsome; details: 0.05 h
[6] = Metabolic stability in human liver microsomes assessed as compound remaining at 200 uM incubated for 3 mins prior to NADPH-addition measured after 3 hrs by RP-HPLC analysis; type: ADME, Microsome; details: read-out: Stability
Summary of the method: (§1)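 Pooled human liver microsomes were preincubated with test compound, and the reaction was started with NADPH at 37 °C. Samples were taken at several times up to 3 h and quenched with cold acetonitrile. Precipitated protein was removed by centrifugation, then HPLC with UV detection measured parent remaining, from which the in vitro half-life was derived.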

Liver microsomes [7] = experiment: Half life in human liver microsomes at 200 uM incubated for 3 mins prior to NADPH-addition by RP-HPLC analysis; type: ADME, Microsome; details: 0.05 h; summary of the method: as §1
[8] = biological target: T3, UDP-glucuronosyltransferase 2B7 (Homo sapiens, UniProt P16662); experiment: Activity at UGT2B7 in human liver microsomes at 50 uM incubated for 3 mins prior to NADPH-addition measured up to 120 mins by HPLC/UV analysis; type: ADME, Microsome
T3 sequence (P16662 whole entry): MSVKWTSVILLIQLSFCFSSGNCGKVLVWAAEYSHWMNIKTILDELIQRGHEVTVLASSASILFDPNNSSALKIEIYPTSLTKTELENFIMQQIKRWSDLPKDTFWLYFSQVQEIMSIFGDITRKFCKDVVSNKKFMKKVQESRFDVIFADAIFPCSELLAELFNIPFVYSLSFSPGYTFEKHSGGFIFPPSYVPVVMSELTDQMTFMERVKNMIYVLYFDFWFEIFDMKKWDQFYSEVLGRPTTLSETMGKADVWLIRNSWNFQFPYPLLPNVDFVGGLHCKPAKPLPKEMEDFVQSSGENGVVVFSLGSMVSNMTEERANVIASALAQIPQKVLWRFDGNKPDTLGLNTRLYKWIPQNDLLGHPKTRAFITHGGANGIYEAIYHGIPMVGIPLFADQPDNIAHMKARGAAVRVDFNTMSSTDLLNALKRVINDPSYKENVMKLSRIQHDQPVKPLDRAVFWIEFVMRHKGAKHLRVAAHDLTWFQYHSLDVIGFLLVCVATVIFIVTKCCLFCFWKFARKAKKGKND

T1 sequence (P10635 whole entry): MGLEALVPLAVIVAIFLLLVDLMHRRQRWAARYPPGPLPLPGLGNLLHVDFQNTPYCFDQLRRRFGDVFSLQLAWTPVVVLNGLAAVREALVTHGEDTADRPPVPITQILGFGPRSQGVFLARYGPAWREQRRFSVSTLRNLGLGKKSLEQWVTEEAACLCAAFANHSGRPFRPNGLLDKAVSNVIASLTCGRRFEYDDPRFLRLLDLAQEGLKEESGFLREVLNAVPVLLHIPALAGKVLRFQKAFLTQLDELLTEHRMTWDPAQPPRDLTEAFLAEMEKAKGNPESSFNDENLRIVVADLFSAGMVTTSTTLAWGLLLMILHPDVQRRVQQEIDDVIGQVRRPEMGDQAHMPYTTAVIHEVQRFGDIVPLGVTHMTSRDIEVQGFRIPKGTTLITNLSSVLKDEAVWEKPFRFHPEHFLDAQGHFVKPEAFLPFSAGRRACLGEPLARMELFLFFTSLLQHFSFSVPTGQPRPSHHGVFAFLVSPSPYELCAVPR
Cytochrome P450 3A4, sequence (P08684 whole entry): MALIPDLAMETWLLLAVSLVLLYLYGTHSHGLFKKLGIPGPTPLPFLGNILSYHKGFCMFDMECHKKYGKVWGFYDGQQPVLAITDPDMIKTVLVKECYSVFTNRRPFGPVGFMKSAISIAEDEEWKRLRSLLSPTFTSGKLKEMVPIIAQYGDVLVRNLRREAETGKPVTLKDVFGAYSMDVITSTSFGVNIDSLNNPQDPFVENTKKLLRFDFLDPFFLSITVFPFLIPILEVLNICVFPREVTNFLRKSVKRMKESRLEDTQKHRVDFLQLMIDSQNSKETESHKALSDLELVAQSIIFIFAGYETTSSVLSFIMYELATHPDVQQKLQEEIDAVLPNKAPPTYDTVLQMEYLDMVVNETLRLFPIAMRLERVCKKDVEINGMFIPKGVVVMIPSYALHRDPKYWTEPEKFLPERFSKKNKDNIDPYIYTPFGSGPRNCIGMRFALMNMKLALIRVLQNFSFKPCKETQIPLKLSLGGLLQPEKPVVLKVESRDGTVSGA

Question: For `O=C(O)/C(O)=C/C(=O)c1cc(Cc2ccc(F)cc2F)cn(Cc2ccccc2F)c1=O`, which EC50 [1] is on record?
Answer: Its EC50 is 0.5 µM.

Question: What about the IC50 (Cytochrome P450 2D6 [2]) of the same compound?
Answer: Its IC50 is > 200 µM.

Question: And the Activity (Cytochrome P450 2D6 [3])?
Answer: The Activity was “Not Active”.

Question: And the Activity [4]?
Answer: The Activity was “Not Active”.

Question: And the Activity (Cytochrome P450 3A4)?
Answer: Its Activity is “Not Active”.

Question: And the Drug metabolism (Liver microsomes [5])?
Answer: Its Drug metabolism is “Active”.

Question: And the remaining at 3 h, 200 µM [6]?
Answer: The remaining at 3 h, 200 µM was 80%.

Question: What about the t1/2 (Liver microsomes [7]) of the same compound?
Answer: Its t1/2 is > 3 h.

Question: What about the Activity [8] of the same compound?
Answer: Its Activity is “Not Active”.
